# ChEMBL document CHEMBL1137788, “Potential neuroprotective drugs in cerebral ischemia: new saturated and polyunsaturated lipids coupled to hydrophilic moieties: synthesis and biological activity” (J Med Chem, 2009)
# Calls of active or inactive are those of the source. No cut-off for these calls is given here.
# Experiments:
# HT-22 [1] = assay: Neuroprotective effect against glutamate-induced neuronal cell death in mouse HT22 cells assessed as cell survival at 1 to 10 uM treated simultaneously with glutamate after 24 hrs by MTT assay; assay type: functional
# Procedure, shortened: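 Mouse HT22 hippocampal cells grown in DMEM/10% FCS, seeded 5 × 10³ cells/well. Next day medium changed to DMEM with 7.5% dialyzed FCS and cells given analogue doses together with 5 mM glutamate for 24 h. Medium then replaced with 2.5 μg/mL MTT for 4 h at 37 °C and solubilized in 50% DMF/20% SDS (pH 4.7). A570 read next day. Maximal % survival at best dose reported.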
# HT-22 [2] = assay: Activation of ERK phosphorylation in mouse HT22 cells at 10 uM treated simultaneously with iodoacetic acid for 2 hrs followed by 2 hrs of recovery in presence of drug alone by immunoblot analysis; assay type: cell-based
# Procedure, shortened: (§1)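 HT22 cells, plated at the same density as for the death assays, were given 10 μM compound with or without 20 μM IAA for 2 h, then allowed 2 h of recovery with compound present. Cells were washed in PBS and lysed in SDS sample buffer with Na3VO4 and PMSF. Lysates were run on 10% gels and immunoblotted for phospho and total ERK, JNK, p38, c-Jun and MAPKAPK2.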
# HT-22 [3] = assay: Neuroprotective effect against iodoacetic acid-induced ischemia in mouse HT22 cells assessed as cell survival at 1 to 10 uM treated simultaneously with iodoacetic acid for 2 hrs followed by incubation in fresh medium containing drug alone for 20 hrs measured after 4 hrs by MTT assay; assay type: functional
# Procedure, shortened: (§2)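 HT22 cells were seeded at 5 × 10³ per well and moved next day to DMEM with 7.5% dialyzed FCS. They were exposed to 20 μM iodoacetic acid plus graded compound doses for 2 h, then given fresh IAA-free medium containing compound for 20 h. MTT was added for 4 h at 37 °C and absorbance read at 570 nm.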
# HT-22 [4] = assay: Neuroprotective effect against iodoacetic acid-induced ischemia in mouse HT22 cells treated simultaneously with iodoacetic acid for 2 hrs followed by incubation in fresh medium containing drug alone for 20 hrs measured after 4 hrs by MTT assay; assay type: functional, cell-based; procedure, shortened: as §2
# [5] = Cytotoxicity against mouse HT22 cells at 10 uM after 24 hrs by MTT assay; assay type: cell-based; settings: ht-22, 24 h
# Procedure, shortened: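 HT22 cells grown in DMEM with 10% FCS were seeded at 5 × 10³ cells per well. The medium was switched to DMEM with 7.5% dialyzed FCS and cells were exposed to 10 μM compound alone. Viability was read after 24 h by MTT (2.5 μg/mL, 4 h at 37 °C, solubilized in DMF/SDS pH 4.7) at 570 nm.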
# HT-22 [6] = assay: Inhibition of JNK activation in mouse HT22 cells assessed as c-jun phosphorylation at 10 uM treated simultaneously with iodoacetic acid for 2 hrs followed by 2 hrs of recovery in presence of drug alone by immunoblot analysis; assay type: cell-based; procedure, shortened: as §1
# HT-22 [7] = assay: Inhibition of JNK activation in mouse HT22 cells at 10 uM treated simultaneously with iodoacetic acid for 2 hrs followed by 2 hrs of recovery in presence of drug alone by immunoblot analysis; assay type: cell-based; procedure, shortened: as §1
# [8] = target: T1, MAP kinase p38 (Mus musculus) (UniProt P47811+O08911+Q9WUI1+Q9Z1B7); assay: Inhibition of p38 MAPK activation in mouse HT22 cells at 10 uM treated simultaneously with iodoacetic acid for 2 hrs followed by 2 hrs of recovery in presence of drug alone by immunoblot analysis; assay type: cell-based; settings: HT-22; procedure, shortened: as §1
# [9] = target: T1, MAP kinase p38 (Mus musculus); assay: Inhibition of p38 MAPK activation in mouse HT22 cells assessed as MAPKAPK2 phosphorylation at 10 uM treated simultaneously with iodoacetic acid for 2 hrs followed by 2 hrs of recovery in presence of drug alone by immunoblot analysis; assay type: cell-based; settings: HT-22; procedure, shortened: as §1
# Brain = assay: Neuroprotective effect against glutamate-induced injury in rat brain slices at 10 uM treated 1 hr prior to and during glutamate challenge by 2, 3, 5-triphenyl tetrazolium chloride staining method; assay type: functional, tissue-based
# Procedure, shortened: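 Rat cortical slices were cultured with compound for 1 h before and during injury with 1 mM glutamate. Slice viability was assessed by TTC staining, n=6, mean ± SD.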
Compound,%max (HT-22 [1]),Activity (HT-22 [2]),%max (HT-22 [3]),EC50 (HT-22 [4]),Activity [5],Activity (HT-22 [6]),Activity (HT-22 [7]),Activity [8],Activity [9],Activity (Brain)
CCCCC/C=C\C/C=C\CCCCCCCC(=O)NCCCCCC(=O)OCC(O)C1OC(=O)C(O)=C1O (stereo not drawn),32%,inactive,55%,6.4 µM,19%,,,,,
CCCCCCCCCCCCCCCCCC(=O)NC(CO)P(=O)(OC)OC (stereo not drawn),17%,inactive,64%,4.1 µM,11%,,,,,
CCCCCCCCCCCCCCCCCC(=O)NCCCCCC(=O)OCC(O)C1OC(=O)C(OCc2ccccc2)=C1OCc1ccccc1 (stereo not drawn),19%,inactive,68%,2.5 µM,48%,,,,,
CC1=CC(=O)CC(C)(C)C1(O)/C=C/C(C)=C/C(=O)NC(CO)C(=O)O (stereo not drawn),14%,inactive,70%,2.7 µM,40%,,,,,
CCCCCCCCCCCCCCCCCC(=O)NCCCCCC(=O)OCC(O)C1OC(=O)C(O)=C1O (stereo not drawn),65%,inactive,92%,1.8 µM,40%,,,,,
CCCCCCCCCCCCCCCCCC(=O)NC(CO)C(=O)OCC (stereo not drawn),16%,inactive,56%,9.8 µM,53%,,,,,
CCCCC/C=C/C/C=C/CCCCCCCC(=O)NC(C(=O)OCC)c1nnn[nH]1 (stereo not drawn),8%,inactive,41%,11.3 µM,4%,,,,,
CCOC(=O)C(CO)NC(=O)[C@@]1(C)CCC[C@@]2(C)C1CC=C1C=C(C(C)C)CC[C@H]12 (stereo partly drawn),55%,inactive,85%,1.05 µM,25%,Active,Active,Active,Active,
CCCCC/C=C/C/C=C/CCCCCCCC(=O)NCCCCCC(=O)OCC(O)C1OC(=O)C(OCc2ccccc2)=C1OCc1ccccc1 (stereo not drawn),13%,inactive,59%,8.2 µM,7%,,,,,
CCCCCCCCCCCCCCCCCC(=O)NC(CO)P(=O)(O)O (stereo not drawn),20%,inactive,74%,2.1 µM,50%,,,,,
O=c1c(O)c(-c2ccc(O)c(O)c2)oc2cc(O)ccc12 [FISETIN],,inactive,95%,2.8 µM,15%,,,,,
CCOC(=O)C(CO)NC(=O)C=C(C)/C=C/C=C(C)/C=C/C1=C(C)CCCC1(C)C (stereo not drawn),14%,inactive,45%,11.6 µM,15%,,,,,
CCOC(=O)C(CO)NC(=O)/C=C(C)/C=C/C1(O)C(C)=CC(=O)CC1(C)C (stereo not drawn),21%,inactive,39%,13.6 µM,1%,,,,,
CCCCCCCCCCCCCCCCCC(=O)NC(CO)C(=O)O (stereo not drawn),16%,inactive,65%,3.2 µM,28%,,,,,Active
CC(C)C1=CC2=CCC3[C@](C)(CCC[C@]3(C)C(=O)NC(CO)C(=O)O)[C@@H]2CC1 (stereo partly drawn),10%,inactive,27%,,26%,,,,,
CC1=C(/C=C/C(C)=C/C=C/C(C)=C/C(=O)NC(CO)C(=O)O)C(C)(C)CCC1 (stereo not drawn),16%,inactive,63%,4.1 µM,20%,,,,,
